Measured values taken from ChEMBL document CHEMBL1157630, “A class of novel Schiff's bases: Synthesis, therapeutic action for chronic pain, anti-inflammation and 3D QSAR analysis” (2010).

How the values were obtained:
Format in all cases: functional
Mus musculus [1] = assay: Analgesic activity in ICR mouse assessed as increase in pain threshold variation at 20 umol/kg, po administered as single dose measured after 30 mins by tail flick test
Outline: (§1)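 Tail-flick test in mice housed 12/12 h light/dark at 21 ± 2 °C for one day. A single oral dose of 20 µmol/kg was given in 0.2 ml normal saline; vehicle controls got saline alone. Basal threshold was measured four times, then every 30 min to 180 min, with a 10 s cut-off. PTV = (post − basal)/basal. n = 12, mean ± SD%, one-way ANOVA.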

Mus musculus [2] = assay: Analgesic activity in ICR mouse assessed as increase in pain threshold variation at 20 umol/kg, po administered as single dose measured after 60 mins by tail flick test; outline: as §1
Mus musculus [3] = assay: Analgesic activity in ICR mouse assessed as increase in pain threshold variation at 20 umol/kg, po administered as single dose measured after 90 mins by tail flick test; outline: as §1
Mus musculus [4] = assay: Analgesic activity in ICR mouse assessed as increase in pain threshold variation at 20 umol/kg, po administered as single dose measured after 120 mins by tail flick test; outline: as §1
Mus musculus [5] = assay: Analgesic activity in ICR mouse assessed as increase in pain threshold variation at 20 umol/kg, po administered as single dose measured after 150 mins by tail flick test; outline: as §1
Mus musculus [6] = assay: Analgesic activity in ICR mouse assessed as increase in pain threshold variation at 20 umol/kg, po administered as single dose measured after 180 mins by tail flick test; outline: as §1
Mus musculus [7] = assay: Analgesic activity in ICR mouse assessed as increase in pain threshold variation at 2 umol/kg, ip administered as single dose measured after 30 mins by tail flick test; settings: in the assay text read “po administered” for “ip administered”
Outline: (§2)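 Mice were housed 12/12 h light/dark at 21 ± 2 °C for one day, then given a single dose. Tail-flick basal threshold was read four times, then every 30 min up to 180 min, with a 10 s cut-off. PTV = (post-dose threshold − basal)/basal. n = 12, mean ± SD%, one-way ANOVA against saline vehicle at each time point.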

Mus musculus [8] = assay: Analgesic activity in ICR mouse assessed as increase in pain threshold variation at 2 umol/kg, ip administered as single dose measured after 60 mins by tail flick test; settings: in the assay text read “po administered” for “ip administered”; outline: as §2
Mus musculus [9] = assay: Analgesic activity in ICR mouse assessed as increase in pain threshold variation at 2 umol/kg, ip administered as single dose measured after 90 mins by tail flick test; settings: in the assay text read “po administered” for “ip administered”; outline: as §2
Mus musculus [10] = assay: Analgesic activity in ICR mouse assessed as increase in pain threshold variation at 2 umol/kg, ip administered as single dose measured after 120 mins by tail flick test; settings: in the assay text read “po administered” for “ip administered”; outline: as §2
Mus musculus [11] = assay: Analgesic activity in ICR mouse assessed as increase in pain threshold variation at 2 umol/kg, ip administered as single dose measured after 150 mins by tail flick test; settings: in the assay text read “po administered” for “ip administered”; outline: as §2
Mus musculus [12] = assay: Analgesic activity in ICR mouse assessed as increase in pain threshold variation at 2 umol/kg, ip administered as single dose measured after 180 mins by tail flick test; outline: as §2
Mus musculus [13] = assay: Analgesic activity in ICR mouse assessed as increase in pain threshold variation at 0.2 umol/kg, ip administered as single dose measured after 30 mins by tail flick test; outline: as §2
Mus musculus [14] = assay: Analgesic activity in ICR mouse assessed as increase in pain threshold variation at 0.2 umol/kg, ip administered as single dose measured after 60 mins by tail flick test; outline: as §2
Mus musculus [15] = assay: Analgesic activity in ICR mouse assessed as increase in pain threshold variation at 0.2 umol/kg, ip administered as single dose measured after 90 mins by tail flick test; outline: as §2
Mus musculus [16] = assay: Analgesic activity in ICR mouse assessed as increase in pain threshold variation at 0.2 umol/kg, ip administered as single dose measured after 120 mins by tail flick test; outline: as §2
Mus musculus [17] = assay: Analgesic activity in ICR mouse assessed as increase in pain threshold variation at 0.2 umol/kg, ip administered as single dose measured after 150 mins by tail flick test; settings: in the assay text read “po administered” for “ip administered”; outline: as §2
Mus musculus [18] = assay: Analgesic activity in ICR mouse assessed as increase in pain threshold variation at 0.2 umol/kg, ip administered as single dose measured after 180 mins by tail flick test; settings: in the assay text read “po administered” for “ip administered”; outline: as §2
Mus musculus [19] = assay: Antiinflammatory activity in ICR mouse assessed as inhibition of xylene-induced ear edema at 20 umol/kg, po
Outline: (§3)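 Male ICR mice (20 ± 2 g), 12 per group, were dosed orally: test agents as suspensions in normal saline, aspirin in CMC. After 30 min, 0.03 ml xylene was applied to both surfaces of the right ear, with the left ear as control. After 2 h the mice were killed, 8 mm ear discs were weighed, and edema was taken as right minus left weight.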

Mus musculus [20] = assay: Antiinflammatory activity in ICR mouse assessed as inhibition of xylene-induced ear edema at 10 umol/kg, po; outline: as §3
Mus musculus [21] = assay: Antiinflammatory activity in ICR mouse assessed as inhibition of xylene-induced ear edema at 5 umol/kg, po; outline: as §3
Mus musculus [22] = assay: Analgesic activity in ICR mouse assessed as increase in pain threshold variation at 165 umol/kg, po administered as single dose measured after 30 mins by tail flick test
Mus musculus [23] = assay: Analgesic activity in ICR mouse assessed as increase in pain threshold variation at 165 umol/kg, po administered as single dose measured after 60 mins by tail flick test
Mus musculus [24] = assay: Analgesic activity in ICR mouse assessed as increase in pain threshold variation at 165 umol/kg, po administered as single dose measured after 90 mins by tail flick test
Mus musculus [25] = assay: Analgesic activity in ICR mouse assessed as increase in pain threshold variation at 165 umol/kg, po administered as single dose measured after 120 mins by tail flick test
Mus musculus [26] = assay: Analgesic activity in ICR mouse assessed as increase in pain threshold variation at 165 umol/kg, po administered as single dose measured after 150 mins by tail flick test
Mus musculus [27] = assay: Analgesic activity in ICR mouse assessed as increase in pain threshold variation at 165 umol/kg, po administered as single dose measured after 180 mins by tail flick test
Mus musculus [28] = assay: Antiinflammatory activity in ICR mouse assessed as inhibition of xylene-induced ear edema at 165 umol/kg, po; outline: as §3
Mus musculus [29] = assay: Analgesic activity in ICR mouse assessed as increase in pain threshold variation at 20 umol/kg, ip administered as single dose measured after 60 mins by tail flick test
Outline: (§4)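 Mice were housed on a 12/12 light/dark cycle at 21 ± 2 °C for one day before use. Each got a single intraperitoneal dose of 20 µmol/kg in normal saline; vehicle controls got […]. Tail-flick basal threshold was read four times, then every 30 min to 180 min with a 10 s cut-off. PTV = (post-dose threshold − basal)/basal. n = 12, mean ± SD, one-way ANOVA.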

Mus musculus [30] = assay: Analgesic activity in ICR mouse assessed as increase in pain threshold variation at 20 umol/kg, ip administered as single dose measured after 30 mins by tail flick test; outline: as §4
Mus musculus [31] = assay: Analgesic activity in ICR mouse assessed as increase in pain threshold variation at 20 umol/kg, ip administered as single dose measured after 90 mins by tail flick test; outline: as §4
Mus musculus [32] = assay: Analgesic activity in ICR mouse assessed as increase in pain threshold variation at 20 umol/kg, ip administered as single dose measured after 120 mins by tail flick test; outline: as §4
Mus musculus [33] = assay: Analgesic activity in ICR mouse assessed as increase in pain threshold variation at 20 umol/kg, ip administered as single dose measured after 150 mins by tail flick test; outline: as §4
Mus musculus [34] = assay: Analgesic activity in ICR mouse assessed as increase in pain threshold variation at 20 umol/kg, ip administered as single dose measured after 180 mins by tail flick test; outline: as §4

COC(=O)[C@H](C)/N=C/C=C/N[C@@H](C)C(=O)OC
Activity (Mus musculus [1]): 32.26% | Activity (Mus musculus [2]): 32.49% | Activity (Mus musculus [3]): 48.4% | Activity (Mus musculus [4]): 53.33% | Activity (Mus musculus [5]): 44.71% | Activity (Mus musculus [6]): 42.29% | Activity (Mus musculus [7]): 24.58% | Activity (Mus musculus [8]): 25% | Activity (Mus musculus [9]): 30.94% | Activity (Mus musculus [10]): 35.87% | Activity (Mus musculus [11]): 28.25% | Activity (Mus musculus [12]): 27.31% | Activity (Mus musculus [13]): 12.24% | Activity (Mus musculus [14]): 16.79% | Activity (Mus musculus [15]): 17.41% | Activity (Mus musculus [16]): 22.08% | Activity (Mus musculus [17]): 20.27% | Activity (Mus musculus [18]): 18.8% | inhibition in vivo at 20 µmol/kg (Mus musculus [19]): 53.1% | inhibition in vivo at 10 µmol/kg (Mus musculus [20]): 41.9% | inhibition in vivo at 5 µmol/kg (Mus musculus [21]): 14.8%

COC(=O)[C@H](C)N
Activity (Mus musculus [1]): 7.37% | Activity (Mus musculus [2]): 12.66% | Activity (Mus musculus [3]): 12.02% | Activity (Mus musculus [4]): 11.55% | Activity (Mus musculus [5]): 11.01% | Activity (Mus musculus [6]): 11.44%

CCC(C)[C@H](/N=C/C=C/N[C@H](C(=O)OC)C(C)CC)C(=O)OC (some centres not stated)
Activity (Mus musculus [1]): 18.66% | Activity (Mus musculus [2]): 19.68% | Activity (Mus musculus [3]): 34.31% | Activity (Mus musculus [4]): 41.65% | Activity (Mus musculus [5]): 34.89% | Activity (Mus musculus [6]): 32.75% | inhibition in vivo at 20 µmol/kg (Mus musculus [19]): 77.6% | inhibition in vivo at 10 µmol/kg (Mus musculus [20]): 68% | inhibition in vivo at 5 µmol/kg (Mus musculus [21]): 48.9%

COC(=O)[C@H](CC(C)C)/N=C/C=C/N[C@@H](CC(C)C)C(=O)OC
Activity (Mus musculus [1]): 26.52% | Activity (Mus musculus [2]): 29.79% | Activity (Mus musculus [3]): 40.37% | Activity (Mus musculus [4]): 45.12% | Activity (Mus musculus [5]): 42.38% | Activity (Mus musculus [6]): 41.84% | inhibition in vivo at 20 µmol/kg (Mus musculus [19]): 88.6% | inhibition in vivo at 10 µmol/kg (Mus musculus [20]): 80.9% | inhibition in vivo at 5 µmol/kg (Mus musculus [21]): 73.1%

COC(=O)[C@H](CCSC)/N=C/C=C/N[C@@H](CCSC)C(=O)OC
Activity (Mus musculus [1]): 28.73% | Activity (Mus musculus [2]): 29.93% | Activity (Mus musculus [3]): 31.61% | Activity (Mus musculus [4]): 23.37% | Activity (Mus musculus [5]): 22.05% | Activity (Mus musculus [6]): 21.18% | inhibition in vivo at 20 µmol/kg (Mus musculus [19]): 25.4%

COC(=O)[C@H](Cc1ccccc1)/N=C/C=C/N[C@@H](Cc1ccccc1)C(=O)OC
Activity (Mus musculus [1]): 28.22% | Activity (Mus musculus [2]): 28.92% | Activity (Mus musculus [3]): 35.82% | Activity (Mus musculus [4]): 40.67% | Activity (Mus musculus [5]): 35.33% | Activity (Mus musculus [6]): 30.66% | inhibition in vivo at 20 µmol/kg (Mus musculus [19]): 36.8% | inhibition in vivo at 10 µmol/kg (Mus musculus [20]): 25.4% | inhibition in vivo at 5 µmol/kg (Mus musculus [21]): 12.9%

COC(=O)[C@H](COCc1ccccc1)/N=C/C=C/N[C@@H](COCc1ccccc1)C(=O)OC
Activity (Mus musculus [1]): 32.18% | Activity (Mus musculus [2]): 34.87% | Activity (Mus musculus [3]): 36.24% | Activity (Mus musculus [4]): 37.48% | Activity (Mus musculus [5]): 34.17% | Activity (Mus musculus [6]): 33.33% | inhibition in vivo at 20 µmol/kg (Mus musculus [19]): 55%

COC(CC(OC)OC)OC
Activity (Mus musculus [1]): 6.22% | Activity (Mus musculus [2]): 11.84% | Activity (Mus musculus [3]): 12.15% | Activity (Mus musculus [4]): 11.93% | Activity (Mus musculus [5]): 11.8% | Activity (Mus musculus [6]): 11.89%

CC(=O)Oc1ccccc1C(=O)O [ASPIRIN]
Activity (Mus musculus [22]): 12.88% | Activity (Mus musculus [23]): 18.69% | Activity (Mus musculus [24]): 19.79% | Activity (Mus musculus [25]): 16.46% | Activity (Mus musculus [26]): 14.59% | Activity (Mus musculus [27]): 14.65% | inhibition in vivo at 165 µmol/kg (Mus musculus [28]): 65.1%

CN1CC[C@]23c4c5ccc(O)c4O[C@H]2[C@@H](O)C=C[C@H]3[C@H]1C5 [MORPHINE]
Activity (Mus musculus [29]): 177.6% | Activity (Mus musculus [30]): 147% | Activity (Mus musculus [31]): 122.7% | Activity (Mus musculus [32]): 64.9% | Activity (Mus musculus [33]): 36.7% | Activity (Mus musculus [34]): 32.9%
